ChEMBL document CHEMBL1136978, “Aryl urea derivatives of spiropiperidines as NPY Y5 receptor antagonists” (Bioorg Med Chem Lett, 2009)

Key:
Assay type in all cases: ADME, organism-based
Brain = experiment: Drug level in rat brain at 10 mg/kg, po after 2 hrs measured per gram of tissue; set-up: dose 10 mg/kg, route oral; settings: in vivo
Summary of the method: (§1)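 Single oral dose of 10 mg/kg to rats (n = 3). Plasma (µM), brain (nmol/g tissue) and CSF (µM) levels taken at 2 h post-dose.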

[1] = Plasma concentration in rat at 10 mg/kg, po after 2 hrs; set-up: dose 10 mg/kg, route oral; summary of the method: as §1
[2] = Oral bioavailability in rat at 3 mg/kg, iv and 10 mg/kg, po; settings: in vivo
[3] = Drug level in rat cerebrospinal fluid at 10 mg/kg, po after 2 hrs; set-up: dose 10 mg/kg, route oral; settings: read-out: Drug uptake; summary of the method: as §1

Drug uptake (Brain) [nmol/g] | concentration at 2 h [1] [nM] | bioavailability [2] [%] | concentration at 2 h [3] [nM] | SMILES
0.029 | 360 | 8 |  | O=C1NC2(CCN(C(=O)Nc3cnc(-c4ccccc4)cn3)CC2)c2ccccc21
2.92 | 2980 | 49 | 100 | O=C1OC2(CCN(C(=O)Nc3cnc(-c4ccccc4)cn3)CC2)c2ccccc21
 |  | 3 |  | O=C1Cc2ccccc2C2(CCN(C(=O)Nc3cnc(-c4ccccc4)cn3)CC2)N1
0.26 | 3860 |  | 130 | O=C1OC2(CCN(C(=O)Nc3ncc(-c4ccccc4)cn3)CC2)c2ccccc21
1.09 | 1420 |  | < 10 | O=C1OC2(CCN(C(=O)Nc3cc(-c4ccc(Cl)cc4)no3)CC2)c2ccccc21
